Measured values published in ChEMBL document CHEMBL1157540, “2-Arylthiomorpholine derivatives as potent and selective monoamine oxidase B inhibitors” (Bioorg Med Chem, 2010).
pKi: −log10 of the molar value.

Assays:
[1] = target: T1, Amine oxidase [flavin-containing] B (Homo sapiens, UniProt P27338); experiment: Inhibition of human recombinant MAOB by spectrophotometrically
T1 sequence (P27338 whole entry): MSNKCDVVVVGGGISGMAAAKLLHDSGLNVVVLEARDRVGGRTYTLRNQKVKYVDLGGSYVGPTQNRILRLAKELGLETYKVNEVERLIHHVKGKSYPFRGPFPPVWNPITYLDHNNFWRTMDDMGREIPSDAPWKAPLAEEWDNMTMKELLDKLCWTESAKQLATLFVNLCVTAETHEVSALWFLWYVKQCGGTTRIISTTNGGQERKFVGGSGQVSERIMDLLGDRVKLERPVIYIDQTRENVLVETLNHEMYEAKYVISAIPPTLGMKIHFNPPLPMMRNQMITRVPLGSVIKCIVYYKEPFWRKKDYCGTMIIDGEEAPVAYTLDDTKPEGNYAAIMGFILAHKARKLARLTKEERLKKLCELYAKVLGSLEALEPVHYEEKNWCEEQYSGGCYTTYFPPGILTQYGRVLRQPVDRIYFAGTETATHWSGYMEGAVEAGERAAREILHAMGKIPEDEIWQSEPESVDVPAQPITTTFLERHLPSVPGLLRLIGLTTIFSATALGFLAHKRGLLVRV
In short: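 Purified human recombinant MAO-B; benzylamine substrate in 50 mM Hepes pH 7.5 with 0.5% (w/v) reduced Triton X-100 at 25 °C. Benzaldehyde formation monitored at 250 nm. Ki from full kinetic determinations (initial velocities at varied inhibitor levels; Lineweaver–Burk analysis).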

[2] = target: T2, Amine oxidase [flavin-containing] A (Homo sapiens, UniProt P21397); experiment: Inhibition of human recombinant MAOA by spectrophotometrically
T2 sequence (P21397 whole entry): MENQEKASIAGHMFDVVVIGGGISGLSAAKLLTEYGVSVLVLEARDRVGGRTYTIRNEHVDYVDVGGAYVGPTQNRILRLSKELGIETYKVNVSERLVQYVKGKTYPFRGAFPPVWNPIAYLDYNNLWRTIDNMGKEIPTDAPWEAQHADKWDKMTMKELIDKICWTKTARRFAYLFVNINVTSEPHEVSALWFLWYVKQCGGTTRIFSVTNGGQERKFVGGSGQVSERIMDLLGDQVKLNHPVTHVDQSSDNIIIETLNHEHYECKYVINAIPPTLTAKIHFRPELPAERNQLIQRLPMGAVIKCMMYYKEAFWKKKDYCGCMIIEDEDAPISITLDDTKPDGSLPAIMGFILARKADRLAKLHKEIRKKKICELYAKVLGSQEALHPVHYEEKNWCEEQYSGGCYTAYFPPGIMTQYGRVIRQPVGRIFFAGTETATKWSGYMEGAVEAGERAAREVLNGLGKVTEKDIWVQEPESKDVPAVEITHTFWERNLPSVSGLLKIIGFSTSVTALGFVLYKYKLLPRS
In short: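 Purified human recombinant MAO-A; initial oxidation rates read spectrophotometrically at 30 °C in 50 mM potassium phosphate pH 7.4 with 0.05% Triton X-100. Kynuramine 0.1–0.9 mM at six inhibitor concentrations spanning 10-fold; product followed at 314 nm. Ki taken directly from full kinetic analysis; errors from a single kinetic analysis.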

[3] = organism: Rattus norvegicus; experiment: Selectivity ratio of Ki for rat MAOA to Ki for rat MAOB
In short: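 Ki(rMAO-A)/Ki(rMAO-B), each from rat brain mitochondrial IC50 by Cheng–Prusoff (5-HT for MAO-A, Km 100 μM; DMAPEA for MAO-B, Km 5 μM; HPLC-electrochemical detection).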

[4] = target: T3, Amine oxidase [flavin-containing] A (Rattus norvegicus, UniProt P21396); experiment: Inhibition of MAOA in rat brain mitochondrial suspension; assay type: tissue-based
T3 sequence (P21396 whole entry): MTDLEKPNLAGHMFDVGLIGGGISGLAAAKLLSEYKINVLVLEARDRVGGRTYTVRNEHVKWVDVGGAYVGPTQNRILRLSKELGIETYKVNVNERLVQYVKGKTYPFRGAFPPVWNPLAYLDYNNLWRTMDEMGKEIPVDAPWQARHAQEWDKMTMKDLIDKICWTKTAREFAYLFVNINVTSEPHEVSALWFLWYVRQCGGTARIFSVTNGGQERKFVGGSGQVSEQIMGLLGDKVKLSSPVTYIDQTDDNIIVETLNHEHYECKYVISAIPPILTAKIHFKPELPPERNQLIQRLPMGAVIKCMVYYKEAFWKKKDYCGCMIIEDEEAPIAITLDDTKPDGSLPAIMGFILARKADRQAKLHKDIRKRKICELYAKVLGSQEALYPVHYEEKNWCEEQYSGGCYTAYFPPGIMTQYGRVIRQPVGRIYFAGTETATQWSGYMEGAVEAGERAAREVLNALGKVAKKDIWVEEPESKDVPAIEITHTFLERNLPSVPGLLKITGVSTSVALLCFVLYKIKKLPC
In short: (§1)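 Rat brain mitochondria; MAO-A substrate 5-HT, MAO-B substrate DMAPEA; metabolites measured by HPLC with electrochemical detection. Percent inhibition relative to enzyme treated alike without inhibitor; IC50 from inhibition vs –log concentration (mean ± SD, at least two independent experiments, each in triplicate). Ki by Cheng–Prusoff with Km 100 μM (5-HT, MAO-A) and 5 μM (DMAPEA, MAO-B).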

[5] = target: T4, Amine oxidase [flavin-containing] B (Rattus norvegicus, UniProt P19643); experiment: Inhibition of MAOB in rat brain mitochondrial suspension; assay type: tissue-based; in short: as §1
T4 sequence (P19643 whole entry): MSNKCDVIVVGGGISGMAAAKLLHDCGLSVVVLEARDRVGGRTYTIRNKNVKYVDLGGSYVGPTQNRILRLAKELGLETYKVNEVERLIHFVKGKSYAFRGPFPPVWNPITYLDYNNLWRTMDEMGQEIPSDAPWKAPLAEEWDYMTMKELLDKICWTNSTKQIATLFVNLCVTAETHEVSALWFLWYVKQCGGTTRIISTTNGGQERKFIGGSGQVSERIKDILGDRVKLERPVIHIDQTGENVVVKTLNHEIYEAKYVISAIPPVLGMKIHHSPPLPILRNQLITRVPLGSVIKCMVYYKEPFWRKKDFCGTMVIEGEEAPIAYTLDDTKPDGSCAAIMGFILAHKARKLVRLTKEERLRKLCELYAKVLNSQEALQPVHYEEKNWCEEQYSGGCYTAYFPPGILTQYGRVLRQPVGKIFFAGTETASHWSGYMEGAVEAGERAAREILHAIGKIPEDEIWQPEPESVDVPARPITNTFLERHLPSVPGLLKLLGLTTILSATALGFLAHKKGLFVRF

[6] = organism: Homo sapiens; experiment: Selectivity ratio of Ki for human MAOA to Ki for human MAOB

O=C1CSC(c2ccccc2)CN1 (racemic)
pKi [1]: < 4.00 | pKi [2]: < 4.00 | Ratio Ki [3]: 1 | pKi [4]: 5.04 | pKi [5]: 5.02

CCCOc1ccc(C2CNC(=O)CS2)cc1 (racemic)
pKi [1]: 5.62 | Ratio Ki [6]: 16.7 | pKi [2]: 4.40 | Ratio Ki [3]: 6 | pKi [4]: 5.06 | pKi [5]: 5.83

CCOc1ccc(C2CNCCS2)cc1 (racemic)
pKi [1]: 5.68 | Ratio Ki [6]: 5 | pKi [2]: 5.02 | Ratio Ki [3]: 1 | pKi [4]: 5.66 | pKi [5]: 5.66

CCCCOc1ccc(C2CNCCS2)cc1 (racemic)
pKi [1]: 7.17 | Ratio Ki [6]: 37 | pKi [2]: 5.60 | Ratio Ki [3]: 52 | pKi [4]: 4.85 | pKi [5]: 6.57

c1ccc(COc2ccc(C3CNCCS3)cc2)cc1 (racemic)
pKi [1]: 7.42 | Ratio Ki [6]: > 2600 | pKi [2]: < 4.00 | Ratio Ki [3]: 146 | pKi [4]: 4.72 | pKi [5]: 6.89

COc1ccc(C2CNC(=O)CS2)cc1 (racemic)
pKi [1]: < 4.00 | pKi [2]: < 4.00 | Ratio Ki [3]: 0.68 | pKi [4]: 5.03 | pKi [5]: 4.87

CCOc1ccc(C2CNC(=O)CS2)cc1 (racemic)
pKi [1]: 4.77 | Ratio Ki [6]: 3.5 | pKi [2]: 4.22 | Ratio Ki [3]: 3.6 | pKi [4]: 4.91 | pKi [5]: 5.47

CCCCOc1ccc(C2CNC(=O)CS2)cc1 (racemic)
pKi [1]: 6.34 | Ratio Ki [6]: 22 | pKi [2]: 5.00 | Ratio Ki [3]: 318 | pKi [4]: 4.29 | pKi [5]: 6.80

O=C1CSC(c2ccc(OCc3ccccc3)cc2)CN1 (racemic)
pKi [1]: 7.32 | Ratio Ki [6]: > 2000 | pKi [2]: < 4.00 | Ratio Ki [3]: 373 | pKi [4]: 4.56 | pKi [5]: 7.13

COc1ccc(C2CNCCS2)cc1 (racemic)
pKi [1]: < 4.00 | pKi [2]: 4.79 | Ratio Ki [3]: 1.7 | pKi [4]: 5.19 | pKi [5]: 5.41

CCCOc1ccc(C2CNCCS2)cc1 (racemic)
pKi [1]: 6.89 | Ratio Ki [6]: 51 | pKi [2]: 5.18 | Ratio Ki [3]: 4 | pKi [4]: 5.43 | pKi [5]: 6.01

c1ccc(C2CNCCS2)cc1 (racemic)
pKi [1]: < 4.00 | pKi [2]: < 4.00 | Ratio Ki [3]: 5 | pKi [4]: 4.97 | pKi [5]: 5.65

C[C@H](N)Cc1ccccc1 [DEXTROAMPHETAMINE]
pKi [1]: 3.55 | Ratio Ki [6]: 0.05 | pKi [2]: 4.84 | Ratio Ki [3]: > 0.12 | pKi [4]: 4.91 | pKi [5]: < 4.00
